In PMC8179325 (Cell reports, 2021):
Entries after “also recorded” stand apart in the source; their conditions may differ.

How the values were obtained:
[1] = tested on: axotomized mouse dorsal root ganglia (DRG) axons; assay: Axonal metabolites; assay type: cell-based; details: axonal lysates after axotomy, dose dependent
In short: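 Mouse E13.5 DRG neurons spotted at 100,000 cells/well; test compound present at graded concentrations; all axons severed around the soma cluster at DIV6. After 4 h, cell bodies removed on ice; axons extracted in 50% MeOH with chloroform partition, then lyophilized. cADPR and NAD+ quantified by online SPE-LC-MS/MS with 2-chloroadenosine internal standard against synthetic standard curves. Reported as ng/100,000 cells; n = 3/condition.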

[2] = tested on: axotomized mouse DRG neurons; assay: Axon degeneration; assay type: cell-based; details: for axonal protection after axotomy: WT mouse DRG, 16 h post-axotomy
In short: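 Mouse DRG from E13.5 C57BL/6J embryos, trypsin/EDTA-dissociated (37°C, 30 min), spotted at 5,000 cells/well on poly-D-lysine/laminin; assay at 6–7 DIV. Test compound diluted from 10 mM DMSO stock (final DMSO 0.3%), pretreated 2 h unless added after injury (e.g. 30 µM at set times). Axons cut manually with micro-surgical blade and scored for fragmentation 16 h post-axotomy.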

[3] = tested on: human iPSC-derived motor neurons; assay: Axon fragmentation after axotomy in human motor neurons; assay type: cell-based
In short: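 Human iPSC-derived motor neurons spotted at 10,000 cells/well on poly-D-lysine/laminin in Complete Maintenance Medium + 5 µM DAPT; assay at 14 DIV. Test compound diluted from 10 mM DMSO stock (final DMSO 0.3%), pretreated 2 h before injury. Axons cut manually with micro-surgical blade and examined for fragmentation 16 h post-axotomy.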

mouse DRG neurons [4] = assay: Rotenone-induced axonal degeneration; assay type: cell-based
In short: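 Mouse DRG cultures at 6–7 DIV received 25 µM rotenone, either continuously or as 1- or 3-h pulses removed by gentle 3× rinsing. Test compound at 30 µM was given either as 2-h pretreatment or immediately after rotenone removal. Axonal fragmentation scored 48 h after rotenone onset; n = 4.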

mouse DRG neurons [5] = assay: NfL release in response to rotenone; assay type: cell-based; details: 25 μM rotenone
In short: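 Culture supernatants from mouse DRG neurons exposed to 25 µM rotenone, either continuously sampled over time or as 1- or 3-h pulses with collection at 48 h. Neurofilament light measured by NF-Light ELISA per the kit instructions.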

mouse DRG neurons [6] = assay: Video time-lapse analysis of individual axonal blebs after rotenone pulse; assay type: cell-based
In short: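 Mouse DRG cultures given a 3-h pulse of 25 µM rotenone, rinsed, ± 30 µM test compound, then imaged brightfield every 15 min at 20X for 48 h. A blinded observer identified blebs at 3 h, tracked them back to confirm origin from healthy axons, then forward until fragmentation, resolution or end. Data analysed by Kaplan-Meier, with percentages taken at 48 h.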

mouse DRG axons = assay: Mitochondrial membrane potential by TMRM fluorescence; assay type: cell-based
In short: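 Mitochondrial membrane potential in mouse DRG axons read live as TMRM fluorescence; cells were then rinsed, fixed in 1% paraformaldehyde and immunostained for βIII-tubulin. Axotomy arm: 10 µM test compound. Rotenone arm: 3-h pulse of 25 µM rotenone, rinsed 3×, 30 µM test compound immediately afterward, imaged 48 h after rotenone onset; n = 4.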

mouse DRG neurons [7] = assay: Axonal cADPR after 3-h rotenone pulse; assay type: cell-based; details: 3 h 25 μM rotenone, rinse, then 4 h compound
In short: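 Mouse DRG cultures given a 3-h pulse of 25 µM rotenone, rinsed, then test compound added. Axonal metabolites extracted on ice: cell bodies removed, 50% MeOH, chloroform partition, lyophilization. cADPR measured by SPE-LC-MS/MS with 2-chloroadenosine internal standard against synthetic standard curves; reported as ng/100,000 cells.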

CD38 = target: T1, CD38 (Homo sapiens, UniProt P28907); assay: Biochemical selectivity panel
T1 sequence (P28907 1-300): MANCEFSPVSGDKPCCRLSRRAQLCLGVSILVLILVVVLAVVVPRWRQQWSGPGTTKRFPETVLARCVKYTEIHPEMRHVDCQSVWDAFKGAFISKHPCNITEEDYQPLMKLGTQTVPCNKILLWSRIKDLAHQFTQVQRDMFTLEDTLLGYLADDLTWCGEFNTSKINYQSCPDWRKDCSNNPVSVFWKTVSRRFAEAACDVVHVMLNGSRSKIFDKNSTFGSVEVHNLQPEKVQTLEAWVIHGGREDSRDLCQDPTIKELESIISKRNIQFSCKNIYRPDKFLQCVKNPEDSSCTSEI

mouse DRG somas = assay: Neuronal cell death after rotenone pulse; assay type: cell-based; details: WT DRG, 25 µM rotenone, 48 h
In short: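 Live mouse DRG cultures exposed to 25 µM rotenone for 48 h, then stained 20 min with 0.25 µM Cytotox Green (dead cells) and 1 µM Cytolight red. Imaged by IncuCyte at 20X, 9 fields/well; bright-field gave total cell counts and green fluorescence gave dead somas.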

[8] = target: T2, constitutively active SAM-TIR protein of human SARM1 (Homo sapiens, UniProt Q6SZW1); assay: SAM-TIR NADase assay; assay type: biochemical
T2 sequence (Q6SZW1 409-700): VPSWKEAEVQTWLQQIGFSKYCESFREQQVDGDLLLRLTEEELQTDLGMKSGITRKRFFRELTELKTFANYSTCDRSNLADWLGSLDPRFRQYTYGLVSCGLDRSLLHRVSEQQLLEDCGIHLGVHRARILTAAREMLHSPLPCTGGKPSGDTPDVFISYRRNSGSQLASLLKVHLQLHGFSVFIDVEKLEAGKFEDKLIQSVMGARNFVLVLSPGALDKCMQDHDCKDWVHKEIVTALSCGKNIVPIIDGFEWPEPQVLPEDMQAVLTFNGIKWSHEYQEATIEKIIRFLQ

[9] = 30 μM added after 3-h pulse of 25 μM rotenone

Ic1cccc2cnccc12 [DSRM-3716, 5-iodoisoquinoline]
preservation of NAD+ after axotomy [1]: substantial preservation of NAD^+ | additional axonal protection in SARM1−/− neurons ([2]; SARM1−/− DRG, 30 µM, axotomy): did not provide benefit beyond the robust protection observed with SARM1 genetic loss of function | axonal protection after axotomy [2]: protected axons | axonal protection, inhibitor added after injury ([2]; added 5 h post-axotomy): robustly protected | protection from fragmentation after axotomy [3]: dose-dependent protection | protection from rotenone-induced axonal degeneration (pretreatment) (mouse DRG neurons [4]; 25 μM rotenone, 48 h, 30 μM compound): prevented axonal degeneration to the same extent as protection observed in SARM1^−/− neurons; also recorded: robust protection | protection from fragmentation, compound added after rotenone pulse (mouse DRG neurons [4]; 3-h pulse 25 μM rotenone, 30 μM compound immediately after removal, 48 h): protected axons from fragmentation | NfL release into culture supernatant in response to rotenone (mouse DRG neurons [5]): can be prevented | axonal blebs induced by rotenone that fragmented (transected) (mouse DRG neurons [6]; [9]): 10% | axonal blebs induced by rotenone that remained (mouse DRG neurons [6]; [9]): 30% | TMRM fluorescence (mitochondrial viability) after axotomy (mouse DRG axons; 10 μM, axotomy): preserved TMRM fluorescence; also recorded: maintained viable functional mitochondria | mitochondrial function by TMRM after rotenone pulse (mouse DRG axons; 3-h pulse 25 μM rotenone, 30 μM compound after removal, 48 h): preserved mitochondrial function | axonal levels of cADPR after rotenone pulse (mouse DRG neurons [7]): reduced axonal levels of cADPR | inhibitory activity against CD38 (CD38): no inhibitory activity

C=C(C)[C@H]1Cc2c(ccc3c2O[C@@H]2COc4cc(OC)c(OC)cc4[C@@H]2C3=O)O1 [rotenone, reference compound]
axonal degeneration after rotenone pulse (mouse DRG neurons [4]; 25 μM rotenone removed after 1 h, examined at 48 h): ~ 70% | blebs transected after rotenone removal (mouse DRG neurons [6]; 3-h pulse 25 μM rotenone, by 18 h): 95% | blebs fragmented after rotenone removal (mouse DRG neurons [6]; 3-h pulse 25 μM rotenone, by 48 h): 100% | neuronal cell death (dead somas) caused by rotenone (mouse DRG somas): approximately 60%

O=C(c1cc(Cc2n[nH]c(=O)c3ccccc23)ccc1F)N1CCN(C(=O)C2CC2)CC1 [olaparib, reference compound]
axonal protection after axotomy [2]: no protection of injured axons

Oc1cccc2cnccc12 [compound 3, 5-hydroxyisoquinoline]
IC50 [8]: 2600 nM
